FLuc inhib CS = Photinus pyralis luciferase inhibition counter-screen | P08659 | ATPLite firefly luciferase biochemical luminescence, 10 min | inhibition, % at 10 µM | actives 1.5% (n = 200,000);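 active means inhibition above about 50% when tested at 10 µM, limit read from the data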
Target sequence (P08659 whole entry, looked up): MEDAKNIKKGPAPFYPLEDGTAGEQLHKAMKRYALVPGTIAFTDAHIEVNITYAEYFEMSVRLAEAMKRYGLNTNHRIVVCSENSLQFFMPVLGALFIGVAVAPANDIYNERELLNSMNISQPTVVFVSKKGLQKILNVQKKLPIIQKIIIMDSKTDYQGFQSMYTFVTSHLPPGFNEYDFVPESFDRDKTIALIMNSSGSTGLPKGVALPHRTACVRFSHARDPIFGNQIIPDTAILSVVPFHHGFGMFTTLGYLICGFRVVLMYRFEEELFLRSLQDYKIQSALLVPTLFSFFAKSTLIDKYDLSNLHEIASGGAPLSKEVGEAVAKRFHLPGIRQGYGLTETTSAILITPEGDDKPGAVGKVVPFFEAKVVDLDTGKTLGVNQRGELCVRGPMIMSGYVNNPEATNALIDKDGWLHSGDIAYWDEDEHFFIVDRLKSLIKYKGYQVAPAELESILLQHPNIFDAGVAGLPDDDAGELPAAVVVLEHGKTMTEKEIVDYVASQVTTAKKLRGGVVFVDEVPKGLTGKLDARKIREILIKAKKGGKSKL
NF-kB expr up = raises NF-kB expression in human neuronal cells; AID 1239; fold change at 12.5 µM; NF-kB reporter expression; hits give high values; actives 1.6% (n = 190,000); in the data active means fold change above about 3.3
STAT1 activator = STAT1 signaling activation; actives 2.6% (n = 200,000); AID 932; activation (% of control), % at 5.5 µM; NIH 3T3 STAT1-luciferase reporter, IFN-gamma, luminescence; 100% = IFN-gamma alone, no compound;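 active means activation above the screen-wide mean activation plus 3 SD, cut at about 130% in these data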;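 further: raw ratio to IFN-gamma control signal so 100% means no change and 0% no light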
APP 5'UTR act = APP 5'UTR luciferase reporter activation. SH-SY5Y APP 5'UTR luciferase reporter, luminescence; zero percent = DMSO vehicle wells. activation, % at 2 µM. actives 1% (n = 190,000). AID 1276;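 active means activation above a set limit, based on mean plus 3 SD of controls, cut at about 140% in these data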
FLuc stim CS = firefly luciferase counter-screen for stimulation assays; 200,000 tested, under 10 active; activation factor at 10 µM; ATPlite luciferase biochemical, luminescence, 10 min; 0 = ATP-free wells, 1 = DMSO control;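 active means luciferase activation factor, scaled between plate controls, of at least 2 with compound at 10 µM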
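System: luciferase plus luciferin reagent, cell-free; medium: PBS as buffer for the ATP substrate; dosing: test compounds dosed from 2 mM stocks in 100% DMSO; timing: 10 min post-reagent at room temperature; measured by: luminescence measurement of luciferase light output; evaluation: luciferase activation, seen as luminescence increase over controls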
The depositor's hits bear a star; . = not tested or not shown. A selection: hits, their analogues and other compounds. The true share with any hit is near 4.1%.

SMILES	FLuc inhib CS	NF-kB expr up	STAT1 activator	APP 5'UTR act	FLuc stim CS
COc1ccc(-c2cc(C(=O)O)c3ccccc3n2)c(OC)c1	0	1.2	98	-8	1
Nc1n[nH]c(N)c1N=Nc1ccc(Cl)cc1	2	1.4	111	30	1
O=c1c2ccccc2nc(/C=C/c2ccc([N+](=O)[O-])cc2)n1CCCO	-3	0.44	108	-6	1
Cc1ccnc(NC(=O)CCCOc2cc(=O)n(C)c3ccccc23)c1	-4	7.6*	113	13	1
Cc1ccc(C2=NN(C(=S)Nc3ccccc3)C(c3ccco3)C2)cc1 (stereo not drawn)	-5	2.8	134*	89	1
Cc1ccccc1/C=C\c1nc2ccccc2c(=O)[nH]1	56*	4.4*	121	164*	0.4
O=C(COc1ccccc1)NC1=NCCS1	31	1.2	122	-6	0.7
c1ccc(Cc2ccc(OCCn3cncn3)cc2)cc1	-8	0.85	105	1	1.1
CC(C)c1ccc(/C=N/NC(=O)c2c(Cl)cnn2C)cc1	93*	5.2*	138*	117	0.1
Cc1nc2ccc(NC(=O)Cc3cccc(F)c3)cc2s1	4	1.6	115	59	1
O=C(Nc1ccc(N2CCOCC2)c(Cl)c1)c1ccc([N+](=O)[O-])o1	11	1.1	129*	-95	0.9
CCOC(=O)N1CCN(c2c(NCCCN(CC)c3cccc(C)c3)c(=O)c2=O)CC1	-8	1	102	0	1.1
CCOC(=O)Cc1csc(NC(=S)NC(=O)c2ccc(C)cc2)n1	80*	0.7	92	-26	0.2
COc1ccc(CNc2oc(C)nc2C#N)cc1	-1	1	96	5	1
CC(C)C(=O)Nc1cc(S(=O)(=O)Nc2ccc(Cl)cc2)ccc1Cl	-6	1.1	104	7	1.1
CCOC(=O)c1[nH]c2ccc(C)cc2c1N	51*	3.5*	120	111	0.5
NC(=O)c1ccccc1N/C=C/C(=O)c1ccccc1	89*	5.5*	91	132	0.1
Cc1ccc(C)c(OCC(=O)O/N=C(\N)c2ccccn2)c1	2	6.2*	135*	112	1
O=C(Nc1ccc2c3c(cccc13)CC2)c1ccc(Br)o1	-3	2	131*	16	1
O=C(O)C1[C@H]2C(=O)N(Cc3cccs3)C[C@]23C=C[C@H]1O3 (stereo partly drawn)	2	1.6	104	9	1
CC(NC(=O)c1ccccc1)c1ccc(Br)cc1 (stereo not drawn)	-3	0.99	89	-1	1
O=C(CN1C(=O)C2CC=CCC2C1=O)Nc1ccc(-c2nnc3n2CCCCC3)cc1 (stereo not drawn)	-9	1.1	87	-9	1.1
Cc1ccc(O)c(NC(=O)CCCC(=O)O)c1	-8	1.1	100	6	1.1
Cc1ccc2nc(-c3ccc(SCC(=O)N4CCc5ccccc54)nc3)[nH]c2c1	78*	1.3	131*	134	0.2
COCC(C)NC(=O)c1cc(-c2ccc(OC)c(OC)c2)on1 (stereo not drawn)	-4	1.2	97	16	1
SMILES	FLuc inhib CS	NF-kB expr up	STAT1 activator	APP 5'UTR act	FLuc stim CS
Cc1ccc2oc(-c3ccc(C)c(NC(=O)Cc4cccs4)c3)nc2c1	8	1.1	114	11	0.9
CC(=O)c1cccc(NC(=O)c2cc3ccccn3n2)c1	72*	1.9	121	78	0.3
CCOC(=O)c1cccc(NC(=O)c2ccc(N(C)C)cc2)c1	60*	1.5	111	45	0.4
O=C(NNC(=S)Nc1ccccc1)c1cccs1	44	2.5	130*	66	0.6
OCc1cn(-c2ccccc2)nc1-c1ccc2c(c1)OCCO2	2	2.4	144*	62	1
CC1(C)N=C(N)N=C(N)N1c1ccccc1	-6	3.8*	103	-6	1.1
CCc1cc[n+](-c2nc3ccccc3nc2C(=C=[N-])C#N)cc1	-6	5*	100	7	1.1
O=C(NCc1ccc2c(c1)OCO2)c1c(O)c2cccc3c2n(c1=O)CCC3	-10	1.1	94	-16	1.1
O=C(N/C(=C\c1ccc(-c2ccccc2)o1)C(=O)N1CCOCC1)c1ccccc1	-2	0.62	88	-1	1
COc1ccc(-c2nc3ccc(N4CCN(C)CC4)cc3c(=O)[nH]2)cc1	3	1.6	130*	3	1
Cc1ccc2nc(-c3ccc(SCC(=O)O)nc3)[nH]c2c1	43	0.74	96	13	0.6
Cc1ccc(NCCC(=O)c2cccs2)cc1	10	0.88	150*	22	0.9
CC(COc1ccccc1)N1CCC(CO)(Cc2ccccc2)CC1 (stereo not drawn)	-8	4.4*	94	27	1.1
Cc1nn(Cc2cccc(C(=O)Nc3ccn(Cc4ccccc4F)n3)c2)c(C)c1[N+](=O)[O-]	-1	0.98	98	11	1
O=C(NO)c1ccccc1O	-6	1.2	98	12	1.1
O=C(Oc1ccc2c(c1)OCC2=O)c1ccccc1	21	1.6	101	30	0.8
O=C(Nc1ccc(OC(F)(F)F)cc1)c1ccc2nccnc2c1	-1	1.7	110	5	1
CC(C)[C@H](NC(=O)c1ccccc1)C(=O)OCc1nc2scc(-c3ccccc3)c2c(=O)[nH]1	-3	1.2	100	1	1
CN(C)c1ccc(C(=S)NCc2ccco2)cc1	3	8.1*	134*	97	1
O=C(CN1C(=O)S/C(=C/c2ccc(N3CCOCC3)cc2)C1=O)N1CCOCC1	76*	1.6	113	38	0.2
CC(=O)c1cccc(NC(=S)NC(=O)c2ccc(C)cc2)c1	8	3.5*	138*	88	0.9
COc1ccc(CNC(=O)C2CCN(C(=O)N3CCOc4ccc(C)cc43)CC2)cc1	-7	1.2	97	-7	1.1
COCC(=O)NC(c1ccccc1)c1ccccc1	-7	1.7	106	-6	1.1
COc1ccc2nc(NC(=O)CSc3nnc(-c4ccoc4C)n3C)sc2c1	60*	2.4	130*	49	0.4
CCN(CC)C1CCS(=O)(=O)C1 (stereo not drawn)	-1	0.97	107	20	1
SMILES	FLuc inhib CS	NF-kB expr up	STAT1 activator	APP 5'UTR act	FLuc stim CS
Cc1ccc(S(=O)(=O)NCCOc2nc(N3CCOCC3)nc(N3CCOCC3)n2)cc1	-1	1.2	96	-10	1
Cc1ccc2[nH]c(=O)c(C(c3nnnn3C3CCCC3)N(Cc3cccnc3)Cc3ccco3)cc2c1 (stereo not drawn)	-6	0.94	91	-3	1.1
Cc1cccc(N=Nc2c(C)nn(-c3ccccc3)c2N)c1C	-4	1.2	91	42	1
CCN(CC)CCN1C(=O)c2ccccc2NC1c1ccc(Br)cc1 (stereo not drawn)	2	1	99	31	1
CC(=O)OCC(=O)N1N=C(c2ccc3ccccc3c2)CC1c1ccccc1 (stereo not drawn)	1	1.5	139*	55	1
Cc1cccc2cc(C(c3nnnn3C(C)(C)C)N3CCN(C(=O)c4ccco4)CC3)c(=O)[nH]c12 (stereo not drawn)	-5	1.2	93	24	1
O=C(Nc1ccc(Cl)c(Cl)c1)Nc1ccccc1C(=O)O	67*	7.7*	140*	215*	0.3
COc1ccc(NC(=O)c2cc(C(C)C)on2)c(OC)c1	8	2.6	138*	53	0.9
